Active and inactive are the calls of the source. The rule behind the calls is not given here.
How the values were obtained:
[1] = system: HeLa; assay: Induction of apoptosis in human HeLa cells assessed as caspase-3 activation at 1 uM using Ac-DEVD-AMC as substrate after 12 hrs by fluorescence based assay relative to control; assay type: functional
Method in brief: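 Caspase-3 and caspase-8 activities were measured in HeLa cells after 12 h at 1 μM, without or with 4 Gy X-rays. Mean ± SD of three independent experiments.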

[2] = system: HeLa; assay: Effect on dihydrofolate reductase protein expression in human HeLa cell lysates at 1 to 2 uM by Western blot analysis; assay type: functional, cell-based
[3] = Toxicity in BALB/c mouse xenografted with human HeLa cells assessed as kidney damage at 4 mg/kg, iv administered for every 3 days for 21 days and measured after 24 hrs post last dose by H and E staining based light microscopic analysis; assay type: organism-based; settings: in vivo
Method in brief: (§1)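 HeLa-tumor-bearing nude mice dosed at 4 mg/kg iv every 3 days for 21 days, alone or with X-rays; euthanized 24 h after last injection; heart, liver, lungs, kidneys and spleen sectioned and stained with H&E.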

[4] = Drug localization in lysosome of human HeLa cells at 20 uM after 4 hrs by LysoTracker/DAPI staining based fluorescence microscopic analysis; assay type: ADME, subcellular
Method in brief: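 HeLa cells pretreated with 20 μM compound; LysoTracker added 2 h and DAPI 30 min before each time point; compound green fluorescence (emission about 510 nm) overlaid with lysosome (red) and nucleus under fluorescence microscope.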

[5] = Toxicity in BALB/c mouse xenografted with human HeLa cells assessed as lung damage at 4 mg/kg, iv administered for every 3 days for 21 days and measured after 24 hrs post last dose by H and E staining based light microscopic analysis; assay type: organism-based; settings: in vivo; method in brief: as §1
[6] = Toxicity in BALB/c mouse xenografted with human HeLa cells assessed as liver damage at 4 mg/kg, iv administered for every 3 days for 21 days and measured after 24 hrs post last dose in presence of 4 Gy X-ray irradiation by H and E staining based light microscopic analysis; assay type: organism-based; settings: in vivo; method in brief: as §1
[7] = Cytotoxicity against human Ect1 cells assessed as reduction in cell viability in presence of 4 Gy irradiation by MTT assay; assay type: cell-based; settings: light or radiation study
Method in brief: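 MTT viability assay in Ect1/E6E7 normal ectocervical epithelial cells, with the test agent alone (0 Gy) or combined with 4 Gy X-rays. IC50 values are in μM.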

[8] = system: HeLa; assay: Induction of mitochondrial dysfunction in human HeLa cells assessed as change in mitochondrial membrane potential at 1 uM incubated for 24 hrs by JC1 staining based flow cytometry (reference value: 1.3%); assay type: functional
Method in brief: (§2)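 Mitochondrial membrane potential was assessed by JC-1 flow cytometry in HeLa cells treated at 1 μM without or with 4 Gy X-rays. Green fluorescence gives the proportion of cells with lost ΔΨm.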

[9] = system: HeLa; assay: Induction of cell cycle arrest in human HeLa cells assessed as accumulation at SubG1 phase at 1 uM after 48 hrs by propidium iodide staining based flow cytometric analysis (reference value: 0.8%); assay type: functional
[10] = system: HeLa; assay: Induction of cell cycle arrest in human HeLa cells assessed as accumulation at G1 phase at 1 uM after 48 hrs in presence of 4 Gy X-ray radiation by propidium iodide staining based flow cytometric analysis (reference value: 28.6%); assay type: functional
[11] = Toxicity in BALB/c mouse xenografted with human HeLa cells assessed as kidney damage by measuring effect on uric acid level at 4 mg/kg, iv administered every 3 days for 21 days; assay type: organism-based; settings: in vivo
Method in brief: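 HeLa xenograft nude mice dosed at 4 mg/kg iv every 3 days over 21 days, alone or with X-rays; blood collected 24 h after last injection for serum biochemistry: ALT, AST (liver), BUN and uric acid (kidney).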

[12] = Toxicity in BALB/c mouse xenografted with human HeLa cells assessed as kidney damage at 4 mg/kg, iv administered for every 3 days for 21 days and measured after 24 hrs post last dose in presence of 4 Gy X-ray irradiation by H and E staining based light microscopic analysis; assay type: organism-based; settings: in vivo; method in brief: as §1
[13] = system: HeLa; assay: Induction of cell cycle arrest in human HeLa cells assessed as accumulation at G2/M phase at 1 uM after 48 hrs in presence of 4 Gy X-ray radiation by propidium iodide staining based flow cytometric analysis (reference value: 40.4%); assay type: functional
[14] = system: HeLa; assay: Antimigratory activity in human HeLa cells assessed as inhibition of cell migration at 1 uM after 24 hrs by wound healing assay relative to control; assay type: functional; settings: read-out: INH
Method in brief: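 Wound-healing scratch assay in HeLa cells. Cells were treated without or with 4 Gy X-rays, and wound closure was imaged by phase-contrast microscopy at the indicated times. Migrated cells were counted manually. Mean ± SD of three independent experiments.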

[15] = system: HeLa; assay: Induction of reactive oxygen species generation in human HeLa cells incubated with DHE for 30 mins and measured up to 30 mins in presence of 4 Gy X-ray radiation by fluorescence microscopic analysis; assay type: functional, cell-based
Method in brief: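 HeLa cells pretreated with compound, with or without 4 Gy X-rays, then incubated with dihydroethidium for 30 min; red superoxide-derived fluorescence imaged by fluorescence microscopy, with observation continued over a further 30 min.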

[16] = system: HeLa; assay: Induction of mitochondrial dysfunction in human HeLa cells assessed as change in mitochondrial membrane potential at 1 uM incubated for 24 hrs in presence of 4 Gy X-ray irradiation by JC1 staining based flow cytometry (reference value: 4.9%); assay type: functional; method in brief: as §2
[17] = Toxicity in BALB/c mouse xenografted with human HeLa cells assessed as liver damage at 4 mg/kg, iv administered for every 3 days for 21 days and measured after 24 hrs post last dose by H and E staining based light microscopic analysis; assay type: organism-based; settings: in vivo; method in brief: as §1
[18] = Safety index, ratio of IC50 for cytotoxicity against human Ect1 cells assessed as reduction in cell viability to IC50 for antiproliferative activity against human HeLa cells assessed as reduction in cell viability incubated for 12 hrs by MTT assay; assay type: toxicity, cell-based; settings: Ect1 cells versus HeLa cells, read-out: Ratio IC50
Method in brief: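 Safe index SI0 from MTT assay without irradiation: IC50 in Ect1/E6E7 normal ectocervical cells divided by IC50 in HeLa cells.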

Structure (SMILES): Nc1nc(N)c2nc3c(nc2n1)-c1cccc2cccc-3c12
- Activity [1]: 121%
- Activity [2]: Active
- Activity [3]: Non-Toxic
- Drug uptake [4]: Active
- Activity [5]: Non-Toxic
- Activity [6]: Non-Toxic
- IC50 [7]: 3.1 µM
- Activity [8]: 6.8%
- Activity [9]: 6.9%
- Activity [10]: 47.7%
- Activity [11]: Non-Toxic
- Activity [12]: Non-Toxic
- Activity [13]: 36.2%
- inhibition at 1 µM [14]: 46%
- Activity [15]: Active
- Activity [16]: 32.3%
- Activity [17]: Non-Toxic
- selectivity ratio at 12 h [18]: 3.3

From ChEMBL document CHEMBL4622964, “Designing Dihydrofolate Reductase Inhibitors as X-ray Radiosensitizers to Reverse Radioresistance of Cervical Cancer” (ACS Med Chem Lett, 2020)
